Compound activity deposited in PubChem BioAssay by Sanford-Burnham Center for Chemical Genomics.
Rows were chosen to be rich in hits. Some 2.5% of all compounds tested hit in one or more screens of this group.
SENP1 inh: inhibitors of human SENP1 SUMO protease catalytic domain. 0.21% of 360,000 active. inhibition, % at 10 µM. recombinant SENP1 catalytic domain, CyPet-SUMO1-YPet FRET cleavage. AID 624204;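 active = inhibition at least 30% at 10 µM, raw YFP signal under a set limit, fluorescence ratio 0.5 to 1.5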
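system = hSENP1 catalytic domain, recombinant | reagent = SFCypet-SUMO1-SFYpet substrate at 25 nM | doses = one dose per compound, 10 µM, 0.5% DMSO | incubation = enzyme reaction for 50 min at room temperature, dark | measured by = FRET, CFP and YFP emission | controls = no-enzyme low, enzyme-DMSO high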
SENP8 block-1: SENP8 protease inhibition; Q96LD8; 1.2% of 330,000 active; purified SENP8, Z-RLRGG-aminoluciferin cleavage, luminescence; AID 2540; inhibition, % at 10 µM; in the data active = inhibition above about 50%
Target sequence (Q96LD8 whole entry, looked up): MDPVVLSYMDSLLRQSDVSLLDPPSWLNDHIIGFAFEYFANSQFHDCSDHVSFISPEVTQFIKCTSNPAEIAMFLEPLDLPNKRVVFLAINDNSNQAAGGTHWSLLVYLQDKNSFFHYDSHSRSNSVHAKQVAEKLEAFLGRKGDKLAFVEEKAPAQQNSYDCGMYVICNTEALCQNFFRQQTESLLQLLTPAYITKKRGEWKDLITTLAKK
SENP8 block-2: inhibitors of human SENP8 protease; AID 602440; recombinant SENP8, Nedd8 substrate fluorescence; inhibition, % at 20 µM; 0.64% of 360,000 active; in the data active = inhibition mostly above about 40%, no sharp cut-off; inactive = mostly below about 27%
SENP7 inh: SENP7 protease inhibition; Q9BQF6; recombinant SENP7, Z-RLRGG-aminoluciferin luminescence, 40 min; inhibition, % at 5 µM; 1.5% of 330,000 active;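 active = inhibition above about 50% at the single test dose, limit read from the data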
Target sequence (Q9BQF6 706-1050 limits assumed): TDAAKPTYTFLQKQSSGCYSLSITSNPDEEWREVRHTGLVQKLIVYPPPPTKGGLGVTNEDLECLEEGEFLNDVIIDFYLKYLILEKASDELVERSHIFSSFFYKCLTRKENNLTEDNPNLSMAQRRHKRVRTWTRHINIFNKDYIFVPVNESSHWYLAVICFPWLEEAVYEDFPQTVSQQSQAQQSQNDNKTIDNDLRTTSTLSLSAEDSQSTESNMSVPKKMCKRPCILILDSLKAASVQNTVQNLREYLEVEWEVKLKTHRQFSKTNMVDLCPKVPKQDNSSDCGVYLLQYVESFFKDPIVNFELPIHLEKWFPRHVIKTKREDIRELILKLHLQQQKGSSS
SENP6 inh: inhibitors of human SENP6 protease. Q9GZR1. Recombinant SENP6 catalytic domain, aminoluciferin luminescence. inhibition, % at 10 µM. 1.8% of 330,000 active. AID 2599;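 active = inhibition above about 50% at the single tested dose, limit read from the data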
SENP8 conf: human SENP8 inhibition, confirmed | shares compounds with SENP7 inh | Recombinant SENP8, Z-RLRGG-aminoluciferin luminescence, 60 min | 40% of 6,200 active | inhibition, % at 12.5 µM;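 active = mean inhibition across replicates above about 50%, limit read from the data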
SENP6 conf: human SENP6 inhibition, confirmed; shares compounds with SENP7 inh; recombinant SENP6, Z-RLRGG-aminoluciferin luminescence; inhibition, % at 12.5 µM; 58% of 6,200 active
SENP7 conf: human SENP7 inhibition, confirmed | shares compounds with SENP7 inh | recombinant SENP7, Z-RLRGG-aminoluciferin luminescence, 40 min | inhibition, % at 12.5 µM | 69% of 6,200 active | AID 488917
Casp3 select: caspase-3 inhibition (SENP selectivity assay); shares compounds with SENP7 inh; purified caspase-3, Z-DEVD-aminoluciferin luminescence, 60 min; inhibition, % at 12.5 µM; 60% of 6,200 active;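 active = mean inhibition above about 50%, limit read from the data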
SENP luc ctr: interferes with luciferase luminescence in SENP counter-screen | Pre-incubated SENP8/Z-RLRGG-aminoluciferin, luciferase luminescence interference | inhibition, % at 12.5 µM | 39% of 6,200 active | shares compounds with SENP7 inh | AID 488919;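 active = mean inhibition above about 50% when retested at one dose, limit read from the data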
Each line names hits and unclear results; the compound was inactive in the other large screens (follow-up assays come after a bar, where shown).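 Rule for the calls, unless noted: active = mean inhibition above about 50% in the one-dose retest (limit read from the data); inactive = the rest.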

N#C/C(=C\c1ccc(Cl)c([N+](=O)[O-])c1)c1ccccn1	none
Cc1cc(C)c(-c2nc3ccccc3s2)[nH]1	SENP8 block-1 59 | SENP8 conf 81 | SENP6 conf 90 | SENP7 conf 99 | Casp3 select 76 | SENP luc ctr 70
O=C(NCCC1CC1(Cl)Cl)Nc1ccccc1 (stereo unspecified)	none
COc1ccc(/C(C)=N/Nc2nncc3ccccc23)cc1	SENP7 inh 75 | SENP8 conf inactive | SENP6 conf inactive | SENP7 conf inactive | Casp3 select inactive | SENP luc ctr inactive
CC1CCN(C(=O)c2cc3c(ccc4ccccc43)o2)CC1	SENP8 block-1 89.0, SENP7 inh 90.4, SENP6 inh 92.8 | SENP8 conf 89.0 | SENP6 conf 89.6 | SENP7 conf 98.5 | Casp3 select 78.3 | SENP luc ctr 76.2
CC(=O)Nc1nc2ccccc2[nH]1	none
CCOC(=O)CNC(=O)CSc1ncnc2c1cnn2-c1ccc(C)cc1	SENP6 inh 52.3 | SENP8 conf inactive | SENP6 conf inactive | SENP7 conf inactive | Casp3 select inactive | SENP luc ctr inactive
CCC(C)NC(=O)c1cc2cc3ccc(OC)cc3nc2s1 (stereo unspecified)	SENP7 inh 60.2 | SENP8 conf inactive | SENP6 conf 60.9 | SENP7 conf 86.7 | Casp3 select 71.6 | SENP luc ctr inactive
Cc1oc2c(c1C(=O)N1CCC(C)CC1)C(=O)c1ccccc1C2=O	SENP6 inh 55 (no result: SENP1 inh, SENP8 block-2) | SENP8 conf inactive | SENP6 conf 52 | SENP7 conf inactive | Casp3 select inactive | SENP luc ctr inactive
Cc1ccc(NCc2ccccc2O)cc1C	SENP6 inh 52.5 | SENP8 conf inactive | SENP6 conf inactive | SENP7 conf 74.3 | Casp3 select inactive | SENP luc ctr 57.4
COc1ccc(-n2cc(C(=O)c3ccccc3O)cn2)cc1	SENP8 block-1 94.0, SENP7 inh 99.7, SENP6 inh 95.2 | SENP8 conf 96.1 | SENP6 conf 98.5 | SENP7 conf 102.3 | Casp3 select 96.0 | SENP luc ctr 94.9
O=C(Nc1cccnc1)c1cc(-c2cccc(Cl)c2)on1	none
CC(=O)c1sc(-c2ccccc2)nc1C	none
CCOc1ccc(NC(=O)c2cc3ccccc3cc2OC)cc1	none
N=c1oc2ccccc2cc1C(=O)Nc1ccccc1	SENP8 block-1 89, SENP7 inh 93, SENP6 inh 86 | SENP8 conf inactive | SENP6 conf 56 | SENP7 conf 78 | Casp3 select inactive | SENP luc ctr inactive
O=C(O)c1cc(O)ccc1N=Nc1ccccc1	none
Nc1ccc(O)c2c(=O)cc(-c3ccccc3Cl)oc12	SENP8 block-1 52.7, SENP6 inh 60.4 | SENP8 conf inactive | SENP6 conf inactive | SENP7 conf inactive | Casp3 select inactive | SENP luc ctr inactive
Cc1cccn2cc(-c3ccc(Cl)cc3)nc12	SENP8 block-1 88.5, SENP7 inh 91.3, SENP6 inh 94.6 | SENP8 conf 94.8 | SENP6 conf 95.6 | SENP7 conf 101.4 | Casp3 select 92.0 | SENP luc ctr 54.3
O=C(CNc1cccc2ccccc12)N/N=C/c1ccc[nH]1	none
O=C1CC(c2ccccc2F)c2c(c3ccccc3[nH]c2=O)O1 (stereo unspecified)	none
O=[N+]([O-])c1ccc(O)c(C=Nc2cccc3ncccc23)c1	SENP8 block-1 75, SENP6 inh 90 | SENP8 conf inactive | SENP6 conf inactive | SENP7 conf inactive | Casp3 select inactive | SENP luc ctr inactive
Cc1noc(C)c1COc1ccc(C(=O)OCC(=O)Nc2c(C)n(C)n(-c3ccccc3)c2=O)cc1	none
Cn1cc([N+](=O)[O-])c(C(=O)Nc2cc(Oc3cccnc3)cc([N+](=O)[O-])c2)n1	none (no result: SENP1 inh, SENP8 block-2)
O=C(CCn1c(=O)oc2cc(Cl)ccc21)Nc1ccc(N2CCOCC2)cc1	none
O=C(NNc1cccc(Cl)n1)Nc1ccc(Cl)cc1	none
COc1ccccc1N1CCN(C(=O)CN2C(=O)c3cccc4cccc(c34)C2=O)CC1	none
CCN(CC)c1ccc(/C=N/N2C(=O)c3ccccc3C2=O)cc1	SENP6 inh 62.5 | SENP8 conf inactive | SENP6 conf inactive | SENP7 conf inactive | Casp3 select inactive | SENP luc ctr inactive
COc1ccc(OC)c(S(=O)(=O)Oc2ccc(N)c3ccccc23)c1	SENP8 block-1 72.4, SENP6 inh 94.3 | SENP8 conf inactive | SENP6 conf inactive | SENP7 conf inactive | Casp3 select inactive | SENP luc ctr inactive
COc1cccc(C(=O)Nc2ccc(C3CC3(Cl)Cl)cc2)c1 (stereo unspecified)	SENP8 block-1 92, SENP7 inh 94, SENP6 inh 85 | SENP8 conf 96 | SENP6 conf 97 | SENP7 conf 103 | Casp3 select 92 | SENP luc ctr inactive
CCCSc1nc2cc(C)c(C)cc2n1CC(C)O (stereo unspecified)	none
COc1cccc(CNC(=O)[C@@H](C)N2C(=O)N3CCc4c([nH]c5ccc(OC)cc45)C3(C)C2=O)c1 (stereo partly specified)	none
NS(=O)(=O)c1ccc(NN=C2CCCCC2)c([N+](=O)[O-])c1	none
Cc1ccc(N2CCN(C(=O)NC3CCCCC3)CC2C)cc1 (stereo unspecified)	none
Oc1c(Br)cc(/C=N/Nc2nncc3ccccc23)cc1Br	SENP8 block-1 69, SENP6 inh 72 (no result: SENP1 inh, SENP8 block-2) | SENP8 conf inactive | SENP6 conf inactive | SENP7 conf inactive | Casp3 select inactive | SENP luc ctr inactive
COc1ccc(-c2cc3nc(C)n(N)c(=O)c3s2)cc1	SENP8 block-1 97, SENP7 inh 100, SENP6 inh 99 | SENP8 conf 99 | SENP6 conf 100 | SENP7 conf 103 | Casp3 select 98 | SENP luc ctr 99
O=C(Nc1nccs1)c1sc2ccccc2c1Cl	SENP8 block-1 75.3, SENP7 inh 70.7, SENP6 inh 87.7 | SENP8 conf inactive | SENP6 conf 58.2 | SENP7 conf 90.9 | Casp3 select 69.6 | SENP luc ctr inactive
C=CCn1c(=NC(=O)CC)n(C)c2ccccc21	none
